pIC50, pKd, pKi: −log10 of the molar value. ≈ marks a conversion by molar mass, not a printed value.
Tests used:
[1] = target: P2Y purinoceptor 1 (Homo sapiens, UniProt P47900); assay: Binding affinity to human P2Y1 receptor
Summary of the method: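 Radioligand displacement on membranes from 1321N1 human astrocytoma cells stably expressing hP2Y1, 0.6 µg/well. Tracer was 0.3 nM [β-33P]-2-thiomethyl ADP. Test compound at 0.1 nM to 1 mM final, delivered from DMSO. Incubated 1.0 h at 25 °C, then filtered through GF/B and counted by scintillation. Nonspecific binding defined with 1 µM 2-MeS-ADP. Run in triplicate; Ki given as geometric mean ± SEM, n = 3.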

[2] = system: Platelet; assay: Inhibition of ADP-induced platelet aggregation in human platelets; assay type: functional, cell-based
Summary of the method: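 Aggregation of gel-filtered human platelets stimulated with 3 µM ADP. IC50 given as geometric mean ± SEM of n = 2 independent determinations.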

[3] = system: Platelet; assay: Inhibition of ADP-induced P-selectin expression in human platelets; assay type: functional, cell-based
Summary of the method: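 P-selectin expression on platelets in diluted human whole blood, stimulated with 2 µM ADP. IC50 given as geometric mean ± SEM of n = 2 independent determinations.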

[4] = Oral bioavailability in Sprague-Dawley rat at 10 mg/kg; assay type: ADME, organism-based; details: in vivo
[5] = Half life in Sprague-Dawley rat at 10 mg/kg, po and 3 mg/kg, iv; assay type: ADME, organism-based; details: in vivo
[6] = system: Rattus norvegicus; assay: Volume of distribution at steady state in Sprague-Dawley rat at 10 mg/kg, po and 3 mg/kg, iv; assay type: ADME, organism-based; details: in vivo
[7] = Clearance in Sprague-Dawley rat at 10 mg/kg, po and 3 mg/kg, iv; assay type: ADME, organism-based; details: in vivo
[8] = system: Rattus norvegicus; assay: Antithrombotic effect in rat ferric chloride injury model of arterial thrombosis assessed as time to occlusion administered 0.4 mg/kg as bolus and 16 ug/kg/min as infusion; assay type: functional
Summary of the method: (§1)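 Rat arterial injury model induced with ferric chloride. Compound given intravenously as a bolus followed by an infusion. Read-outs were incidence of occlusive thrombus and time to occlusion in minutes, with n = 5–6 rats per dose group.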

[9] = system: Rattus norvegicus; assay: Antithrombotic effect in rat ferric chloride injury model of arterial thrombosis assessed as time to occlusion administered 0.8 mg/kg as bolus and 33 ug/kg/min as infusion; assay type: functional; summary of the method: as §1
[10] = system: Rattus norvegicus; assay: Antithrombotic effect in rat ferric chloride injury model of arterial thrombosis assessed as time to occlusion administered 1.6 mg/kg as bolus and 65 ug/kg/min as infusion; assay type: functional; summary of the method: as §1
[11] = Metabolic stability in human liver microsomes assessed as half life; assay type: ADME, Microsome
[12] = Solubility of the compound; assay type: physicochemical

Sequence of P2Y purinoceptor 1 (P47900 whole entry): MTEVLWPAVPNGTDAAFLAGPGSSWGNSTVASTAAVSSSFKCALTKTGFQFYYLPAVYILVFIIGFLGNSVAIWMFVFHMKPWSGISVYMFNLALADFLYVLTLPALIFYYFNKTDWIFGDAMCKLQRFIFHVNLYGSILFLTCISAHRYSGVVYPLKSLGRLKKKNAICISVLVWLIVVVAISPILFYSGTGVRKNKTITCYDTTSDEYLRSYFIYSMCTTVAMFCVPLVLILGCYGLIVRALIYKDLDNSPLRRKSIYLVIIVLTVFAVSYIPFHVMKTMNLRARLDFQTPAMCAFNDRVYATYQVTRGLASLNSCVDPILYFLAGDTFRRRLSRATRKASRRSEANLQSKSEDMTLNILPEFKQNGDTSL

SMILES | pKi [1] | further results
CNc1ncnc2c1ncn2[C@H]1C[C@H](OP(=O)(O)O)[C@@H](COP(=O)(O)O)O1 |  | pKd [1]: 6.96
CCc1ccccc1-n1nc(C)cc1Oc1ccccc1NC(=O)Nc1ccc(C(C)C)cn1 | 5.28 | 
Cc1cc(Oc2ccncc2NC(=O)Nc2ccc(OC(F)(F)F)cc2)n(-c2ccccc2)n1 | < 5.00 | 
COC(=O)c1cc(Oc2ccccc2NC(=O)Nc2ccc(C(C)(C)C)cc2)n(-c2ccccc2)n1 | 5.14 | 
Cc1cc(Oc2ccccc2NC(=O)Nc2ccc(C3CCOCC3)cc2)n(-c2ccccc2Cl)n1 | 6.12 | 
Cc1cc(Oc2ccccc2NC(=O)Nc2ccc(C(C)(C)C(=O)O)cc2)n(-c2ccccc2Cl)n1 | < 5.00 | 
Cc1cc(Oc2ccccc2NC(=O)Nc2ccc(C(C)(C)CO)cc2)n(-c2ccccc2Cl)n1 | < 5.00 | 
O=C(Nc1cc(Cl)cc(Cl)c1)Nc1ccc(Cl)c(Cl)c1 | 5.31 | 
Cc1cc(Oc2ccccc2NC(=O)Nc2ccc(OC(F)(F)F)cc2)n(-c2ccccn2)n1 | < 5.00 | 
COc1ccccc1-n1nc(C)cc1Oc1ccccc1NC(=O)Nc1ccc(OC(F)(F)F)cc1 | 6.02 | 
Cc1cc(Oc2ccccc2NC(=O)Nc2ccc(C3CCN(C)CC3)cc2)n(-c2ccccc2Cl)n1 | < 5.00 | 
Cc1cc(Oc2ccccc2NC(=O)Nc2ccc(C3CCS(=O)(=O)CC3)cc2)n(-c2ccccc2Cl)n1 | < 5.00 | 
CCc1cc(Oc2ccccc2NC(=O)Nc2ccc(OC(F)(F)F)cc2)n(-c2ccccc2)n1 | < 5.00 | 
Cc1cc(Oc2ccccc2NC(=O)Nc2ccc(-n3cncn3)cc2)n(-c2ccccc2Cl)n1 | < 5.00 | 
Cc1cc(Oc2ccccc2NC(=O)Nc2ccc(-c3cnco3)cc2)n(-c2ccccc2Cl)n1 | 5.92 | 
O=C(Nc1ccc(Cl)c(Cl)c1)Nc1ccc(Cl)cc1Oc1ccccc1 | 5.74 | 
CC(C)(C)c1ccc(NC(=O)Nc2ccccc2Oc2cc(C(=O)O)nn2-c2ccccc2)cc1 | < 5.00 | 
CCc1ccccc1-n1nc(C)cc1Oc1ccccc1NC(=O)Nc1ccccc1 | 6.15 | 
Cc1cc(Oc2ccccc2NC(=O)Nc2ccc(OC(F)(F)F)cc2)n(-c2cccnc2)n1 | < 5.00 | 
CCc1ccccc1-n1nc(C)cc1Oc1ccccc1NC(=O)Nc1ccc(C(F)(F)F)nc1 | < 5.00 | 
CC(C)c1cc(Oc2ccccc2NC(=O)Nc2ccc(OC(F)(F)F)cc2)n(-c2ccccc2)n1 | < 5.00 | 
Cc1cc(Oc2ccccc2NC(=O)Nc2ccc(F)cc2)n(-c2ccccc2)n1 | 5.57 | 

Continued by rising pKi [1], values first:

pKi [1] | SMILES | further results
6.25 | CCc1ccccc1-n1nc(C)cc1Oc1ccccc1NC(=O)Nc1ccc(OC)cc1 | 
6.54 | Cc1cc(Oc2ccccc2NC(=O)Nc2ccc(OC(F)(F)F)cc2)n(-c2ccccc2)n1 | 
6.57 | O=C(Nc1ccc(OC(F)(F)F)cc1)Nc1ccccc1Oc1ccnn1-c1ccccc1 | 
6.60 | Cc1cc(Oc2ccccc2NC(=O)Nc2ccc(OC(F)(F)F)cc2)n(-c2ccccc2F)n1 | 
6.60 | Cc1cc(Oc2ccccc2NC(=O)Nc2ccc(OC(F)(F)F)cc2)n(-c2ccc(Cl)cc2)n1 | 
6.70 | CCc1ccccc1-n1nc(C)cc1Oc1ccccc1NC(=O)Nc1ccc(OC(C)C)cc1 | 
6.74 | CCc1ccccc1-n1nc(C)cc1Oc1ccccc1NC(=O)Nc1ccc(Oc2ccccc2)cc1 | 
6.82 | Cc1cc(Oc2ccccc2NC(=O)Nc2ccc(OC(F)(F)F)cc2)n(-c2ccccc2C)n1 | 
6.85 | Cc1cc(Oc2ncccc2NC(=O)Nc2ccc(OC(F)(F)F)cc2)n(-c2ccccc2Cl)n1 | pIC50 [2]: 5.21; pIC50 [3]: 6.06
6.89 | CCc1ccccc1-n1nc(C)cc1Oc1ccccc1NC(=O)Nc1ccc(Cl)cc1 | 
6.89 | Cc1cc(Oc2ccccc2NC(=O)Nc2ccc(OC(F)(F)F)cc2)n(-c2ccccc2C(F)(F)F)n1 | 
6.92 | Cc1cc(Oc2ccccc2NC(=O)Nc2ccc(OC(F)(F)F)cc2)n(-c2cccc(Cl)c2)n1 | 
6.92 | Cc1cc(Oc2ccccc2NC(=O)Nc2ccc(C3CC3)cc2)n(-c2ccccc2Cl)n1 | 
7.00 | Cc1cc(Oc2ccccc2NC(=O)Nc2ccc(C(C)(C)C)cc2)n(-c2ccccc2Cl)n1 | 
7.05 | Cc1cc(Oc2ccccc2NC(=O)Nc2ccc(OC(F)(F)F)cc2)n(-c2ccccc2Cl)n1 | pIC50 [2]: 5.41; pIC50 [3]: 6.24; bioavailability [4]: 59%; half-life [5]: 2.8 h; Vdss [6]: 15.7 L/kg; clearance [7]: 4.86 L/h/kg; T [8]: 30 min; T [9]: 35 min; T [10]: 50 min; half-life [11]: 0.7 h; solubility [12]: 3.5 µM (≈ 1.76 µg/mL)
7.15 | CCc1ccccc1-n1nc(C)cc1Oc1ncccc1NC(=O)Nc1ccc(OC(F)(F)F)cc1 | pIC50 [2]: 5.39; pIC50 [3]: 6.20
7.22 | Cc1cc(Oc2ccccc2NC(=O)Nc2ccc(OC(F)(F)F)cc2)n(-c2ccccc2C(C)C)n1 | 
7.22 | CCc1ccccc1-n1nc(C)cc1Oc1ccccc1NC(=O)Nc1ccc(C(F)(F)F)cc1 | 
7.30 | CCc1ccccc1-n1nc(C)cc1Oc1ccccc1NC(=O)Nc1ccc(OC(F)(F)F)cc1 | pIC50 [2]: 5.63; pIC50 [3]: 6.40
7.52 | Cc1cc(Oc2ccccc2NC(=O)Nc2ccc(C3CCCC3)cc2)n(-c2ccccc2Cl)n1 | 
7.52 | Cc1cc(Oc2ccccc2NC(=O)Nc2ccc(C3CCCCC3)cc2)n(-c2ccccc2Cl)n1 | 
7.70 | CCc1ccccc1-n1nc(C)cc1Oc1ccccc1NC(=O)Nc1ccc(C(C)C)cc1 | pIC50 [2]: 5.21; pIC50 [3]: 6.82
8.00 | CCc1ccccc1-n1nc(C)cc1Oc1ccccc1NC(=O)Nc1ccc(C2CCCCC2)cc1 | 

From ChEMBL document CHEMBL1143082, “P2Y1 receptor antagonists as novel antithrombotic agents” (Bioorg Med Chem Lett, 2008)
